Source: ChEMBL document CHEMBL2169776, “Antimicrobial activity of peptidomimetics against multidrug-resistant Escherichia coli: a comparative study of different backbones” (J Med Chem, 2012)
In brackets after ≈: the same amount, converted by molar mass. Square brackets hold non-standard residues; d marks the D form. Peptide text beside a SMILES is read from it. Nphe = O=C(O)CNCc1ccccc1; Nlys = NCCCCNCC(=O)O

Tests used:
[1] = system: Escherichia coli; test: Antibacterial activity against multidrug resistant NDM-1 producing Escherichia coli isolate after 16 to 20 hrs by broth microdilution assay; assay type: functional
[2] = system: Escherichia coli; test: Antibacterial activity against multidrug resistant ESBL producing Escherichia coli isolate after 16 to 20 hrs by broth microdilution assay; assay type: functional
[3] = system: Staphylococcus aureus; test: Antibacterial activity against methicillin-resistant Staphylococcus aureus isolate after 16 to 20 hrs by broth microdilution assay; assay type: functional
[4] = Hemolytic activity against human RBCs after 1 hr by spectrophotometry; assay type: ADME, cell-based; settings: erythrocyte
In short: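 Freshly drawn human erythrocytes washed in TBS (pH 7.2, 10 mM Tris, 150 mM NaCl), 1% v/v suspension mixed with 2-fold serial dilutions (1−128 μM) in water; 1 h at 37 °C. After pelleting, supernatant diluted 1:1 with water and hemoglobin read at OD 405 nm. Melittin (400 μg/mL) = 100%, TBS = 0%. Value is the lowest concentration giving ≥10% lysis.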

[5] = Proteolytic stability of compound in presence of Pronase by reverse phase HPLC analysis; assay type: ADME
In short: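 Oligomer (2 mg/mL solution, 250 μL) incubated with Pronase (1.0 mg/mL solution, 50 μL) in 10 mM Tris pH 7.5 (1.2 mL); enzyme activity first confirmed on Nα-benzoyl arginine. Degradation followed by analytical reverse-phase HPLC (10−60% B) at 6, 12, 18 and 50 h; degradation product identified by HRMS.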

[6] = system: Klebsiella pneumoniae; test: Antibacterial activity against multidrug resistant NDM-1 producing Klebsiella pneumoniae isolate after 16 to 20 hrs by broth microdilution assay; assay type: functional
[7] = system: Escherichia coli; test: Antibacterial activity against multidrug resistant Amp-C producing Escherichia coli isolate after 16 to 20 hrs by broth microdilution assay; assay type: functional
[8] = system: HeLa; test: Cytotoxicity against human HeLa cells assessed as growth inhibition after 1 hr; assay type: cell-based
In short: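 HeLa cells seeded at 9000 per well, cultured 24 h; at 80−100% confluency washed with HBSS and exposed 1 h (37 °C, 50 rpm) to 2-fold serial dilutions in EMEM. After washing, MTS/PMS (240/2.4 μg/mL) in HBSS added for 1.5 h; formazan read at 492 nm. 0.2% SDS = 0%, EMEM alone = 100%. Test range 1−128 or 8−1024 μM; IC50 reported.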

[9] = Therapeutic index, ratio of HC10 for human erythrocyte cells to MIC for multidrug resistant bacterial strains; settings: read-out: TI
In short: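 TI = hemolytic activity divided by median of MIC values. Hemolysis: washed fresh human RBCs (1% v/v in TBS, pH 7.2) with 2-fold oligomer dilutions (1–128 μM), 37 °C, 1 h; supernatant OD 405 nm; melittin 400 μg/mL = 100%, TBS = 0%. HA = concentration giving ≥10% lysis. MICs by broth microdilution, 35 °C, 16–20 h.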

[10] = system: Escherichia coli; test: Antibacterial activity against Escherichia coli ATCC 25922 after 16 to 20 hrs by broth microdilution assay; assay type: functional
[11] = system: Klebsiella pneumoniae; test: Antibacterial activity against multidrug resistant KPC producing Klebsiella pneumoniae isolate after 16 to 20 hrs by broth microdilution assay; assay type: functional

Molecule | MIC [1] [µM] | MIC [2] [µM] | MIC [3] [µM] | HC10 [4] [µM] | Stability [5] | MIC [6] [µM] | MIC [7] [µM] | IC50 [8] [µM] | selectivity ratio [9] | MIC [10] [µM] | MIC [11] [µM]
CC(=O)N[C@@H](CCCCN)C(=O)N[C@H](CC(=O)N[C@@H](CCCCN)C(=O)N[C@H](CC(=O)N[C@@H](CCCCN)C(=O)N[C@H](CC(=O)N[C@@H](CCCCN)C(=O)N[C@H](CC(=O)N[C@@H](CCCCN)C(=O)N[C@H](CC(=O)N[C@@H](CCCCN)C(=O)N[C@H](CC(=O)N[C@@H](CCCCN)C(=O)N[C@H](CC(=O)N[C@@H](CCCCN)C(=O)N[C@H](CC(N)=O)Cc1ccccc1)Cc1ccccc1)Cc1ccccc1)Cc1ccccc1)Cc1ccccc1)Cc1ccccc1)Cc1ccccc1)Cc1ccccc1 | 64 (≈ 152 µg/mL) | 32 (≈ 76 µg/mL) | 32 (≈ 76 µg/mL) | 64 | Stable | 128 (≈ 304 µg/mL) | 32 (≈ 76 µg/mL) | 31.1 | 1 | 64 (≈ 152 µg/mL) | 128 (≈ 304 µg/mL)
CC(=O)N(CCCCN)CCC(=O)N[C@@H](Cc1ccccc1)C(=O)N(CCCCN)CCC(=O)N[C@@H](Cc1ccccc1)C(=O)N(CCCCN)CCC(=O)N[C@@H](Cc1ccccc1)C(=O)N(CCCCN)CCC(=O)N[C@@H](Cc1ccccc1)C(=O)N(CCCCN)CCC(=O)N[C@@H](Cc1ccccc1)C(=O)N(CCCCN)CCC(=O)N[C@@H](Cc1ccccc1)C(=O)N(CCCCN)CCC(=O)N[C@@H](Cc1ccccc1)C(=O)N(CCCCN)CCC(=O)N[C@@H](Cc1ccccc1)C(N)=O | 2 (≈ 4.75 µg/mL) | 16 (≈ 38 µg/mL) | 256 (≈ 608 µg/mL) | > 128 | Stable | 256 (≈ 608 µg/mL) | 16 (≈ 38 µg/mL) | 62.6 | > 11 | 8 (≈ 19 µg/mL) | 64 (≈ 152 µg/mL)
CC(=O)N[C@@H](CCCCN)C(=O)N[C@@H](Cc1ccccc1)C(=O)N[C@@H](CCCCN)C(=O)N[C@@H](Cc1ccccc1)C(=O)N[C@@H](CCCCN)C(=O)N[C@@H](Cc1ccccc1)C(=O)N[C@@H](CCCCN)C(=O)N[C@@H](Cc1ccccc1)C(=O)N[C@@H](CCCCN)C(=O)N[C@@H](Cc1ccccc1)C(=O)N[C@@H](CCCCN)C(=O)N[C@@H](Cc1ccccc1)C(=O)N[C@@H](CCCCN)C(=O)N[C@@H](Cc1ccccc1)C(=O)N[C@@H](CCCCN)C(=O)N[C@@H](Cc1ccccc1)C(N)=O | 128 (≈ 290 µg/mL) | > 256 | 16 (≈ 36.2 µg/mL) | < 1 | Unstable | > 256 | > 256 | 19.6 | < 0.004 | > 256 | > 256
CC(=O)N(CCCCN)CCC(=O)N(CCC(=O)N(CCCCN)CCC(=O)N(CCC(=O)N(CCCCN)CCC(=O)N(CCC(=O)N(CCCCN)CCC(=O)N(CCC(=O)N(CCCCN)CCC(=O)N(CCC(=O)N(CCCCN)CCC(=O)N(CCC(=O)N(CCCCN)CCC(=O)N(CCC(=O)N(CCCCN)CCC(=O)N(CCC(N)=O)Cc1ccccc1)Cc1ccccc1)Cc1ccccc1)Cc1ccccc1)Cc1ccccc1)Cc1ccccc1)Cc1ccccc1)Cc1ccccc1 | 4 (≈ 9.95 µg/mL) | 8 (≈ 19.9 µg/mL) | 256 (≈ 636 µg/mL) | > 128 | Stable | 256 (≈ 636 µg/mL) | 16 (≈ 39.8 µg/mL) | 169 | > 10 | 16 (≈ 39.8 µg/mL) | 256 (≈ 636 µg/mL)
CC(=O)N[C@@H](CCCCN)C(=O)N(CC(=O)N[C@@H](CCCCN)C(=O)N(CC(=O)N[C@@H](CCCCN)C(=O)N(CC(=O)N[C@@H](CCCCN)C(=O)N(CC(=O)N[C@@H](CCCCN)C(=O)N(CC(=O)N[C@@H](CCCCN)C(=O)N(CC(=O)N[C@@H](CCCCN)C(=O)N(CC(=O)N[C@@H](CCCCN)C(=O)N(CC(N)=O)Cc1ccccc1)Cc1ccccc1)Cc1ccccc1)Cc1ccccc1)Cc1ccccc1)Cc1ccccc1)Cc1ccccc1)Cc1ccccc1 (Ac-K[Nphe]K[Nphe]K[Nphe]K[Nphe]K[Nphe]K[Nphe]K[Nphe]K[Nphe]-NH2) | 2 (≈ 4.52 µg/mL) | 8 (≈ 18.1 µg/mL) | 256 (≈ 579 µg/mL) | > 128 | Stable | 128 (≈ 290 µg/mL) | 8 (≈ 18.1 µg/mL) | 101 | > 21 | 4 (≈ 9.05 µg/mL) | 128 (≈ 290 µg/mL)
CC(=O)N[C@@H](CCCCN)CC(=O)N[C@H](CC(=O)N[C@@H](CCCCN)CC(=O)N[C@H](CC(=O)N[C@@H](CCCCN)CC(=O)N[C@H](CC(=O)N[C@@H](CCCCN)CC(=O)N[C@H](CC(=O)N[C@@H](CCCCN)CC(=O)N[C@H](CC(=O)N[C@@H](CCCCN)CC(=O)N[C@H](CC(=O)N[C@@H](CCCCN)CC(=O)N[C@H](CC(=O)N[C@@H](CCCCN)CC(=O)N[C@H](CC(N)=O)Cc1ccccc1)Cc1ccccc1)Cc1ccccc1)Cc1ccccc1)Cc1ccccc1)Cc1ccccc1)Cc1ccccc1)Cc1ccccc1 | 32 (≈ 79.6 µg/mL) | 32 (≈ 79.6 µg/mL) | 16 (≈ 39.8 µg/mL) | 128 | Stable | 32 (≈ 79.6 µg/mL) | 32 (≈ 79.6 µg/mL) | 31 | 4 | 16 (≈ 39.8 µg/mL) | 32 (≈ 79.6 µg/mL)
CC(=O)N[C@H](CCCCN)C(=O)N[C@H](Cc1ccccc1)C(=O)N[C@H](CCCCN)C(=O)N[C@H](Cc1ccccc1)C(=O)N[C@H](CCCCN)C(=O)N[C@H](Cc1ccccc1)C(=O)N[C@H](CCCCN)C(=O)N[C@H](Cc1ccccc1)C(=O)N[C@H](CCCCN)C(=O)N[C@H](Cc1ccccc1)C(=O)N[C@H](CCCCN)C(=O)N[C@H](Cc1ccccc1)C(=O)N[C@H](CCCCN)C(=O)N[C@H](Cc1ccccc1)C(=O)N[C@H](CCCCN)C(=O)N[C@H](Cc1ccccc1)C(N)=O | 128 (≈ 290 µg/mL) | 256 (≈ 579 µg/mL) | 16 (≈ 36.2 µg/mL) | < 1 | Stable | 256 (≈ 579 µg/mL) | 256 (≈ 579 µg/mL) | 18.1 | < 0.008 | 128 (≈ 290 µg/mL) | 256 (≈ 579 µg/mL)
O=C(O)c1cn(C2CC2)c2cc(N3CCNCC3)c(F)cc2c1=O [CIPROFLOXACIN] | – | – | 19 (≈ 6.3 µg/mL) | – | – | – | – | – | – | < 0.1 | –
CO/N=C(\C(=O)N[C@@H]1C(=O)N2C(C(=O)O)=C(COC(C)=O)CS[C@H]12)c1csc(N)n1 [CEFOTAXIME] | > 134 | > 134 | 34 (≈ 15.5 µg/mL) | – | – | > 134 | 2.1 (≈ 0.956 µg/mL) | – | – | < 0.1 | > 134
GENTAMICIN | > 111 | > 111 | 56 | – | – | 111 | 6.9 | – | – | 1.7 | > 111
CC(=O)N(CCCCN)CC(=O)N[C@@H](Cc1ccccc1)C(=O)N(CCCCN)CC(=O)N[C@@H](Cc1ccccc1)C(=O)N(CCCCN)CC(=O)N[C@@H](Cc1ccccc1)C(=O)N(CCCCN)CC(=O)N[C@@H](Cc1ccccc1)C(=O)N(CCCCN)CC(=O)N[C@@H](Cc1ccccc1)C(=O)N(CCCCN)CC(=O)N[C@@H](Cc1ccccc1)C(=O)N(CCCCN)CC(=O)N[C@@H](Cc1ccccc1)C(=O)N(CCCCN)CC(=O)N[C@@H](Cc1ccccc1)C(N)=O (Ac-[Nlys]F[Nlys]F[Nlys]F[Nlys]F[Nlys]F[Nlys]F[Nlys]F[Nlys]F-NH2) | 32 (≈ 72.4 µg/mL) | 16 (≈ 36.2 µg/mL) | > 256 | > 128 | – | 256 (≈ 579 µg/mL) | 32 (≈ 72.4 µg/mL) | 267 | > 5 | 16 (≈ 36.2 µg/mL) | 256 (≈ 579 µg/mL)
